Assay results: ChEMBL document CHEMBL4368886, “Design, synthesis, and biological activity of novel ammonium salts containing sterically hindered phenolic fragment and phosphoryl group” (Medchemcomm, 2018)
≈ marks a conversion by molar mass, not a printed value. Calls of active or inactive are those of the source. The rule behind the calls is not given here.

What was measured:
[1] = system: Staphylococcus aureus; assay: Antimicrobial activity against Staphylococcus aureus 209p measured every 24 hrs for 5 days by two-fold serial dilution method; type: functional
[2] = system: Bacillus cereus; assay: Antimicrobial activity against Bacillus cereus ATCC 8035 measured every 24 hrs for 5 days by two-fold serial dilution method; type: functional
[3] = system: Escherichia coli; assay: Antimicrobial activity against Escherichia coli CDC F-50 measured every 24 hrs for 5 days by two-fold serial dilution method; type: functional
[4] = system: Pseudomonas aeruginosa; assay: Antimicrobial activity against Pseudomonas aeruginosa ATCC 9027 measured every 24 hrs for 5 days by two-fold serial dilution method; type: functional
[5] = system: Aspergillus niger; assay: Antimicrobial activity against Aspergillus niger BKMF-1119 measured after 14 days by two-fold serial dilution method; type: functional, organism-based
[6] = system: Trichophyton mentagrophytes; assay: Antimicrobial activity against Trichophyton mentagrophytes var. gypseum 1773 measured after 14 days by two-fold serial dilution method; type: functional
[7] = system: Candida albicans; assay: Antimicrobial activity against Candida albicans 855-653 measured after 14 days by two-fold serial dilution method; type: functional
[8] = system: Staphylococcus aureus; assay: Bactericidal activity against Staphylococcus aureus 209p measured after 4 hrs; type: functional
Procedure, shortened: (§1)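 Microbicidal (bactericidal/fungicidal) concentration, killing of microbial cells, determined per literature procedures; tests in duplicate, repeated twice.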

[9] = system: Bacillus cereus; assay: Bactericidal activity against Bacillus cereus ATCC 8035 measured after 4 hrs; type: functional; conditions: ATCC 8035, 4 h; procedure, shortened: as §1
[10] = system: Escherichia coli; assay: Bactericidal activity against Escherichia coli CDC F-50 measured after 4 hrs; type: functional; procedure, shortened: as §1
[11] = system: Pseudomonas aeruginosa; assay: Bactericidal activity against Pseudomonas aeruginosa ATCC 9027 measured after 4 hrs; type: functional; procedure, shortened: as §1
[12] = system: Aspergillus niger; assay: Bactericidal activity against Aspergillus niger BKMF-1119 measured after 4 hrs; type: functional, organism-based; procedure, shortened: as §1
[13] = system: Trichophyton mentagrophytes var. granulosum; assay: (§2) Bactericidal activity against Trichophyton mentagrophytes var. granulosum 1773 measured after 4 hrs; type: functional; procedure, shortened: as §1
[14] = system: Candida albicans; assay: Bactericidal activity against Candida albicans 855-653 measured after 4 hrs; type: functional; procedure, shortened: as §1
[15] = system: WI-38; assay: Cytotoxicity against human WI38 cells assessed as reduction in cell viability at 47 uM by Cytell imaging analysis; type: cell-based; conditions: wi-38, 47 µM
Procedure, shortened: (§3)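 WI-38 human embryonic lung and Chang liver cells exposed to compounds at three concentrations each (0.70–47.0 μM range, spanning antimicrobial concentrations); cytotoxicity read as number of viable cells counted.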

[16] = system: WI-38; assay: Cytotoxicity against human WI38 cells assessed as reduction in cell viability at 0.7 to 11.3 uM by Cytell imaging analysis; type: cell-based; conditions: wi-38, 11.3 µM; procedure, shortened: as §3
[17] = Cytotoxicity against human Chang cells assessed as reduction in cell viability at 47 uM by Cytell imaging analysis; type: cell-based; procedure, shortened: as §3
[18] = Cytotoxicity against human Chang cells assessed as reduction in cell viability at 0.7 to 11.3 uM by Cytell imaging analysis; type: cell-based; procedure, shortened: as §3
[19] = Antioxidant activity assessed as ABAP free radical scavenging activity by measuring decrease in chemiluminescence intensity at 0.5 mM; type: functional; design: scale not given: the % may be the effect or the level left
Procedure, shortened: (§4)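 Chemiluminescent radical system of ABAP (2,2′-azobis(2-methylpropionamidine) dihydrochloride) plus luminol in buffer, total 1.000 mL; baseline recorded, then test substance added at 0.25, 0.50 or 1.00 mM; chemiluminescence intensity followed over time and expressed as percent of initial value. Ionol used as reference antioxidant.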

[20] = Antioxidant activity assessed as ABAP free radical scavenging activity by measuring decrease in chemiluminescence intensity at 0.25 mM; type: functional; design: scale not given: the % may be the effect or the level left; procedure, shortened: as §4
[21] = Antioxidant activity assessed as ABAP free radical scavenging activity by measuring decrease in chemiluminescence intensity at 1 mM; type: functional; design: scale not given: the % may be the effect or the level left; procedure, shortened: as §4
[22] = as §2; type: functional; conditions: Trichophyton mentagrophytes, 1773, 4 h; procedure, shortened: as §1
[23] = Antioxidant activity assessed as ABAP free radical scavenging activity by measuring decrease in chemiluminescence intensity at 1 mM measured after 600 secs; type: functional; design: scale not given: the % may be the effect or the level left; procedure, shortened: as §4
[24] = Antioxidant activity assessed as ABAP free radical scavenging activity by measuring decrease in chemiluminescence intensity at 0.25 mM measured after 400 secs; type: functional; procedure, shortened: as §4
[25] = Antioxidant activity assessed as ABAP free radical scavenging activity by measuring decrease in chemiluminescence intensity at 0.5 mM measured after 500 secs; type: functional; procedure, shortened: as §4

SMILES	MIC [1] [µM]	MIC [2] [µM]	MIC [3]	MIC [4]	MIC [5]	MIC [6]	MIC ([7]; 855-653, 336 h) [µM]	MIC [8] [µM]	MIC [9] [µM]	MIC [11]	MIC [12]	MIC [13]	MIC ([14]; 855-653, 4 h) [µM]	Activity [16]	Activity [18]	Activity [19] [%]	Activity [20] [%]	MIC [10]	also measured
CCCCCCCCCC[N+](C)(C)CCNC(c1cc(C(C)(C)C)c(O)c(C(C)(C)C)c1)P(=O)(OCC)OCC.[Br-] (centres undefined)	2.9	2.9	94.1 µM	94.1 µM	inactive	inactive	47	2.9	2.9	inactive	inactive	inactive	47	Non-Toxic	Non-Toxic	26	44	–	MIC ([10]; CDC F-50, 4 h): 188 µM; Activity [15]: Toxic; Activity [17]: Toxic; Activity [21]: 20%
CC(=O)N1CCN(c2ccc(OCC3COC(Cn4ccnc4)(c4ccc(Cl)cc4Cl)O3)cc2)CC1 (centres undefined) [KETOCONAZOLE]	–	–	–	–	–	–	7.6 (≈ 4.04 µg/mL)	–	–	–	–	–	15.2 (≈ 8.08 µg/mL)	–	–	–	–	–	MIC ([6]; var. gypseum 1773, 336 h): 7.6 µM (≈ 4.04 µg/mL); MIC [22]: 15.2 µM (≈ 8.08 µg/mL)
CCOP(=O)(OCC)C(NCCC[N+](C)(C)CC)c1cc(C(C)(C)C)c(O)c(C(C)(C)C)c1 (centres undefined)	442	221	inactive	inactive	inactive	inactive	–	442	221	inactive	inactive	inactive	> 500	–	–	26	44	inactive	MIC [7]: inactive; Activity [23]: 26%
CCCCCCCCCC[N+](C)(C)CCCNC(c1cc(C(C)(C)C)c(O)c(C(C)(C)C)c1)P(=O)(OC(C)C)OC(C)C.[Br-] (centres undefined)	0.7	2.7	44.3 µM	22 µM	inactive	inactive	11	1.3	177	–	inactive	inactive	11	Non-Toxic	Non-Toxic	26	44	–	MIC ([10]; CDC F-50, 4 h): 177 µM; MIC ([11]; ATCC 9027, 4 h): 44.3 µM; Activity [24]: Active; Activity [25]: Active; Activity [23]: 26%
CCOP(=O)(OCC)C(NCC[N+](C)(C)Cc1ccccc1)c1cc(C(C)(C)C)c(O)c(C(C)(C)C)c1 (centres undefined)	51	6.4	inactive	inactive	inactive	inactive	177	407	102	inactive	inactive	inactive	177	–	–	–	–	inactive	–
CCOP(=O)(OCC)C(NCCC[N+](C)(C)Cc1ccccc1)c1cc(C(C)(C)C)c(O)c(C(C)(C)C)c1 (centres undefined)	99.5	24.8	inactive	inactive	inactive	inactive	199	199	24.8	inactive	inactive	inactive	199	–	–	–	–	inactive	–
CCCCCCCC[N+](C)(C)CCCNC(=O)CCc1cc(C(C)(C)C)c(O)c(C(C)(C)C)c1	28	28.1	inactive	inactive	inactive	inactive	28	28	28.1	inactive	inactive	inactive	56.3	–	–	–	–	inactive	–
CCCCCCCCCC[N+](C)(C)CCNC(c1cc(C(C)(C)C)c(O)c(C(C)(C)C)c1)P(=O)(OC(C)C)OC(C)C.[Br-] (centres undefined)	2.7	5.6	inactive	inactive	inactive	inactive	11.3	5.6	90	inactive	inactive	inactive	11.3	Non-Toxic	Non-Toxic	–	–	inactive	–
CC[N+](C)(C)CCNC(c1cc(C(C)(C)C)c(O)c(C(C)(C)C)c1)P(=O)(OC(C)C)OC(C)C (centres undefined)	108	216	inactive	inactive	inactive	inactive	432	108	216	inactive	inactive	inactive	–	–	–	–	–	inactive	MIC [14]: inactive
CC(C)OP(=O)(OC(C)C)C(NCCC[N+](C)(C)Cc1ccccc1)c1cc(C(C)(C)C)c(O)c(C(C)(C)C)c1 (centres undefined)	95.3	95.3	inactive	inactive	inactive	inactive	–	95.3	95.3	inactive	inactive	inactive	–	–	–	–	–	inactive	MIC [7]: inactive; MIC [14]: inactive
